Measured values: ChEMBL document CHEMBL1135727, “Selective antagonists at group I metabotropic glutamate receptors: synthesis and molecular pharmacology of 4-aryl-3-isoxazolol amino acids” (J Med Chem, 2002)

Legend:
[1] = molecular target: Glutamate receptor ionotropic, kainate 1 (Rattus norvegicus, UniProt P22756); experiment: Concentration which causes 50% reduction in receptor binding affinity against Ionotropic glutamate receptor ionotropic kainate using [3H]-kainic acid
[2] = molecular target: T1, Glutamate receptor ionotropic, AMPA (Rattus norvegicus, UniProt P19490+P19491+P19492+P19493); experiment: Concentration which causes 50% reduction in receptor binding affinity against Ionotropic glutamate receptor AMPA using [3H]AMPA; format: protein-complex assay
[3] = molecular target: Metabotropic glutamate receptor 2 (Rattus norvegicus, UniProt P31421); experiment: The compound was tested for the receptor binding affinity at Metabotropic glutamate receptor 2 using established second messenger assay systems.
Procedure, shortened: (§1)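 Receptors were expressed in CHO cells: mGluR1α, mGluR2, mGluR4a and mGluR5a. Functional read-outs were PI hydrolysis (1.8 × 10^6 cells seeded 2 days before) or cyclic AMP formation (1.0 × 10^6 cells seeded 2 days before). Agonist and antagonist activity was tested at 1 mM unless stated otherwise. Ki was derived from IC50 via the Cheng–Prusoff equation.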

[4] = molecular target: Metabotropic glutamate receptor 4 (Rattus norvegicus, UniProt P31423); experiment: The compound was tested for the receptor binding affinity at Metabotropic glutamate receptor 4 using established second messenger assay systems.; procedure, shortened: as §1
[5] = molecular target: Metabotropic glutamate receptor 1 (Rattus norvegicus, UniProt P23385); experiment: The compound was tested for the receptor binding affinity at Metabotropic glutamate receptor 1 using established second messenger assay systems.; procedure, shortened: as §1
[6] = molecular target: Glutamate NMDA receptor; experiment: Concentration which causes 50% reduction in receptor binding affinity against N-methyl-D-aspartate glutamate receptor (NMDA) using [3H]CPP; format: protein-complex assay
[7] = organism: Rattus norvegicus; experiment: Electropharmacology measured as agonist effects in the rat cortical wedge model; format: functional
[8] = molecular target: Metabotropic glutamate receptor 5 (Rattus norvegicus, UniProt P31424); experiment: The compound was tested for the receptor binding affinity at Metabotropic glutamate receptor 5 using established second messenger assay systems.; procedure, shortened: as §1
[9] = organism: Rattus norvegicus; experiment: Electropharmacology measured as antagonist effects in the rat cortical wedge model; format: functional
[10] = molecular target: T1, Glutamate receptor ionotropic, AMPA; experiment: Concentration which causes 50% reduction in receptor binding affinity against Ionotropic glutamate receptor AMPA using [3H]AMPA

Chain of Metabotropic glutamate receptor 2 (P31421 whole entry): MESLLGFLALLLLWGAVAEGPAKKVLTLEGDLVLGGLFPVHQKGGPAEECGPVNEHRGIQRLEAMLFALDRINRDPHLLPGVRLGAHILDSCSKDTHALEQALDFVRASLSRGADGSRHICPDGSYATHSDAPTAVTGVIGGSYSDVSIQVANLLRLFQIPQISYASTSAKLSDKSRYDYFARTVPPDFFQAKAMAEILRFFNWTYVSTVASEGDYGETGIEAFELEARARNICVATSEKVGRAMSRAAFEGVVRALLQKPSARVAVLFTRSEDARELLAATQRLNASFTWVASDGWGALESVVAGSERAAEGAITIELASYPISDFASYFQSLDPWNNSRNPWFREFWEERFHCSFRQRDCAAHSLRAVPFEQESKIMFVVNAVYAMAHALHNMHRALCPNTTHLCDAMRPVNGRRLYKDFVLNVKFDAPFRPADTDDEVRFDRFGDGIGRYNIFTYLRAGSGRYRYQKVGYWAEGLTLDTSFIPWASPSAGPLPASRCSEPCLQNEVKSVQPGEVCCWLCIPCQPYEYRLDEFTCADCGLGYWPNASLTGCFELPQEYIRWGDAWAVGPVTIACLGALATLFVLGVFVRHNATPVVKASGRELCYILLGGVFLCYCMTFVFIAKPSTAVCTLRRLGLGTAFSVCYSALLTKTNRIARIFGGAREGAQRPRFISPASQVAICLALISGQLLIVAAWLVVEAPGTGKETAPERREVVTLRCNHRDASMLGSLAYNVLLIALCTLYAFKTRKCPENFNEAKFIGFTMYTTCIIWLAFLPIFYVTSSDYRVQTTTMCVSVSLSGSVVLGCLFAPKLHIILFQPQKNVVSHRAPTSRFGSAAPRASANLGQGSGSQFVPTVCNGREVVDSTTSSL
Chain of Metabotropic glutamate receptor 5 (P31424 whole entry): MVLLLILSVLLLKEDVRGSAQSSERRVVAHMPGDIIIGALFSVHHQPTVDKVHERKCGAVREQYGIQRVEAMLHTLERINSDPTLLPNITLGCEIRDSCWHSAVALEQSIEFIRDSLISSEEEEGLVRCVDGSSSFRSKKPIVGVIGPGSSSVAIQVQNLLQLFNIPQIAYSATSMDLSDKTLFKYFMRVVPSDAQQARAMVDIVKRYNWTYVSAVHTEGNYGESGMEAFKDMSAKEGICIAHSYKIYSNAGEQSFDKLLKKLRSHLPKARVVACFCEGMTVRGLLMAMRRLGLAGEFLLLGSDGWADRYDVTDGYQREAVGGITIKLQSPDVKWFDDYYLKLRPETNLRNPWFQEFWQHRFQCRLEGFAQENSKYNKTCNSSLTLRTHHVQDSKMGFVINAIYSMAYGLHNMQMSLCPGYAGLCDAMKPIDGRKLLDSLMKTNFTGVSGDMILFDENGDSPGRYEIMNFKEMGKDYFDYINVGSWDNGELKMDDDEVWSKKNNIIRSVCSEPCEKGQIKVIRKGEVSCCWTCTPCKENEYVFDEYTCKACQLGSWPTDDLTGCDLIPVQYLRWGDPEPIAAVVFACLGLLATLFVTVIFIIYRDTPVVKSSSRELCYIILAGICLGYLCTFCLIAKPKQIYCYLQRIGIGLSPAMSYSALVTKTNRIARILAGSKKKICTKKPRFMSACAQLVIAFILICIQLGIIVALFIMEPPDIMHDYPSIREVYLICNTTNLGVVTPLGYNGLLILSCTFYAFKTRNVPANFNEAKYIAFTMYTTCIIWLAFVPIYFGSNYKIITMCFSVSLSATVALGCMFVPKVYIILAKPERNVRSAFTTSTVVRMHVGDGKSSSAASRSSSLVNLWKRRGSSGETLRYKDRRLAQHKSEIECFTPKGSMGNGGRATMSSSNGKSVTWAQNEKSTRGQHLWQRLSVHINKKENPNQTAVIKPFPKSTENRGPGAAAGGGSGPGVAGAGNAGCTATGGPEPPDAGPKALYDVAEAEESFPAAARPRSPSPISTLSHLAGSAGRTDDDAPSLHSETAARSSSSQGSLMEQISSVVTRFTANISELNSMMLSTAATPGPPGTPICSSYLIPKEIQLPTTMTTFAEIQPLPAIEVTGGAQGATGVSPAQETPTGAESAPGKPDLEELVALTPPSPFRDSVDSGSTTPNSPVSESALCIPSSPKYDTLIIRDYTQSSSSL
Chain of Metabotropic glutamate receptor 4 (P31423 whole entry): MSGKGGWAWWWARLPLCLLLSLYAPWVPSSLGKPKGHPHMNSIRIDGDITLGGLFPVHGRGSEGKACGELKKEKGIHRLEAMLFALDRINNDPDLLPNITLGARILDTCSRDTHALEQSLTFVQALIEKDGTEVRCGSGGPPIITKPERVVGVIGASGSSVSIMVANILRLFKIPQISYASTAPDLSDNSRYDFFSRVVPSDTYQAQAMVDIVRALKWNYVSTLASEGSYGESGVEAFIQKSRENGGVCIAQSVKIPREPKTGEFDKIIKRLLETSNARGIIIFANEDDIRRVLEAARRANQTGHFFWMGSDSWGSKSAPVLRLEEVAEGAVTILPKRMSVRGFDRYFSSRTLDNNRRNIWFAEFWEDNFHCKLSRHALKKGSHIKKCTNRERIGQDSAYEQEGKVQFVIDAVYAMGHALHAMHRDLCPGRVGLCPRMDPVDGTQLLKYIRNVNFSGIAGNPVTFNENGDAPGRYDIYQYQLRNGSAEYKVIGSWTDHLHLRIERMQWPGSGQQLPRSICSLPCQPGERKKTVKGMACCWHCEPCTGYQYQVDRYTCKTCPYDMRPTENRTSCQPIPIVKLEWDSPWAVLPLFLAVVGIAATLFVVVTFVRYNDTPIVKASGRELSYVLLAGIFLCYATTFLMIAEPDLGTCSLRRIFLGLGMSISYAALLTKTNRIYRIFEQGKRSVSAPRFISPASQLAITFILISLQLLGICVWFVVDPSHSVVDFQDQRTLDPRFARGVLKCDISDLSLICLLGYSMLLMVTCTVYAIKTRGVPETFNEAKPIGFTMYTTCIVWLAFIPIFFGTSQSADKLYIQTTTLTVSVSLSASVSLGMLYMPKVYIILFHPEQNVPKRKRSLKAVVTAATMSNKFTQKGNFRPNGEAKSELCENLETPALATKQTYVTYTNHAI
Chain of Metabotropic glutamate receptor 1 (P23385 whole entry): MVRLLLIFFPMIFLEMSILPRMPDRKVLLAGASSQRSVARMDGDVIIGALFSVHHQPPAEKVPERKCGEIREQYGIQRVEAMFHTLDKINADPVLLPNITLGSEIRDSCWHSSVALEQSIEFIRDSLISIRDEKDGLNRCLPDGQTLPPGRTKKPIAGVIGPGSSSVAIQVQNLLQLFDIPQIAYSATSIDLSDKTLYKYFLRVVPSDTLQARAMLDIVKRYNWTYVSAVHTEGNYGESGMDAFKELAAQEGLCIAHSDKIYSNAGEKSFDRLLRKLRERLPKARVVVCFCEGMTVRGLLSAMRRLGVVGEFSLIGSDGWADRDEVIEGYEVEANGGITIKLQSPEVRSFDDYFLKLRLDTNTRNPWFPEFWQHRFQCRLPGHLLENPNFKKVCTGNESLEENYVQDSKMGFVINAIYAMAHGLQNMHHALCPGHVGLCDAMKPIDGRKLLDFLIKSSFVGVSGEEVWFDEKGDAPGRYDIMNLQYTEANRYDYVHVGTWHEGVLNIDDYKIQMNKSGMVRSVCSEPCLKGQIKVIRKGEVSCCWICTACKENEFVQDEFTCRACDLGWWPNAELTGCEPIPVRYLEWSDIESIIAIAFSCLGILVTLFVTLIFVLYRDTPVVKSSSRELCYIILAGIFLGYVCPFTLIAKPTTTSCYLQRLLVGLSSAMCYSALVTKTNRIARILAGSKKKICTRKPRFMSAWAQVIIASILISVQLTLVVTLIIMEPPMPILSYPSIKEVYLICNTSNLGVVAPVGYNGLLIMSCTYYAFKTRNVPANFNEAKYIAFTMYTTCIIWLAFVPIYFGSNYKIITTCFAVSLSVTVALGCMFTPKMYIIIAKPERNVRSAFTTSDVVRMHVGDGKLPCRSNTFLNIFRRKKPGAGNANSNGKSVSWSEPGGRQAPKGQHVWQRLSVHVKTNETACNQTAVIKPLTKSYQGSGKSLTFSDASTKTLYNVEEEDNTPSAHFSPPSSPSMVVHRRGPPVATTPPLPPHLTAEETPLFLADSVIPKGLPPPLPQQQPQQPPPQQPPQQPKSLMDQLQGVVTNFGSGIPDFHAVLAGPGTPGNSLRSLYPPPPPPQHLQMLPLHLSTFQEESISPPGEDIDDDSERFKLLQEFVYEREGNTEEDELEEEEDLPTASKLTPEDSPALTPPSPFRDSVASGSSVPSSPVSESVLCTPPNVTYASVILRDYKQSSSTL

IC50 [1] [µM]	IC50 [2] [µM]	Ki [3] [µM]	Ki [4] [µM]	Ki [5] [µM]	IC50 [6] [µM]	EC50 [7] [µM]	Ki [8] [µM]	IC50 [9] [µM]	IC50 [10] [µM]	Structure (SMILES)
> 100	62	> 1000	> 1000	226	42	990				N[C@@H](Cc1onc(O)c1-c1cccc(O)c1)C(=O)O
> 100	> 100	> 1000	> 1000	249	14		53	715		N[C@@H](Cc1onc(O)c1-c1ccc2ccccc2c1)C(=O)O
> 100	> 100	> 1000	> 1000	160	> 100	590				N[C@@H](Cc1onc(O)c1-c1ccccc1)C(=O)O
> 100	> 100	> 1000	> 1000	71	20		65	~1000		N[C@@H](Cc1onc(O)c1-c1ccc(O)cc1)C(=O)O

Continued, molecule first:

Structure (SMILES)	IC50 [1] [µM]	IC50 [2] [µM]	Ki [3] [µM]	Ki [4] [µM]	Ki [5] [µM]	IC50 [6] [µM]	EC50 [7] [µM]	Ki [8] [µM]	IC50 [9] [µM]	IC50 [10] [µM]
N[C@@H](Cc1o[nH]c(=O)c1-c1ccccn1)C(=O)O	> 100	1.3	> 1000	> 1000	396	> 100	23	224		
N[C@@H](Cc1cc(=O)[nH]o1)C(=O)O	> 100		> 1000	> 1000	250	> 100		490		
N[C@@H](Cc1o[nH]c(=O)c1CCc1ccccc1)C(=O)O	> 100	> 100	> 1000	> 1000	92	> 100		70	> 1000	
N[C@@H](Cc1o[nH]c(=O)c1-c1cccc2ccccc12)C(=O)O	> 100		> 1000	> 1000	119	> 100		62	~1000	> 100
N[C@@H](Cc1onc(O)c1-c1ccccc1O)C(=O)O	> 100	> 100	> 1000	> 1000	125	> 100	> 1000	45		
